Laboratory results as given in ChEMBL document CHEMBL3243963, “Drugs derived from cannabinoids. 7. Tachycardia and analgesia structure-activity relationships in delta9-tetrahydrocannabinol and some synthetic analogues” (J Med Chem, 1978).

Key:
Rattus norvegicus = assay: Toxicity in ip dosed Wistar rat assessed as tachycardia; type: organism-based; details: in vivo
Method in brief: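 Conscious rats on a warming plate, with rectal temperature kept below 39 °C. Heart rate taken from tail pulse sound (piezo contact microphone, tachograph). Agents given ip in absolute ethanol or distilled water according to solubility. Maximum heart-rate increase plotted against log dose. ED50 with 95% confidence limits by computerized Litchfield–Wilcoxon. Five, six or twelve rats per dose depending on compound.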

Mus musculus [1] = assay: Analgesic activity in po dosed mouse by hot plate test; type: functional
Method in brief: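 Mouse hot-plate antinociception after oral dosing, ten mice per dose. ED50 with 95% confidence limits by computerized Litchfield–Wilcoxon method.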

Mus musculus [2] = assay: Analgesic activity in po dosed mouse by anti-writhing test; type: functional
Method in brief: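 Mouse antiwrithing test after oral dosing, five mice per dose. ED50 (half-maximal effect dose) with 95% confidence limits by computerized modification of Litchfield–Wilcoxon.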

Compound	Activity (Rattus norvegicus)	ED50 (Rattus norvegicus)	ED50 (Mus musculus [1])	ED50 (Mus musculus [2])
C#CCN1CCC2=C(C1)c1c(OC(=O)C(C)CCN3CCCCC3C)cc(C(C)C(C)CCCCC)cc1OC2(C)C.Cl (stereo unspecified)	Dose-dependent effect	0.53 mg/kg	3.8 mg/kg	7.3 mg/kg
Br.CCCCCc1cc(OC(=O)CCCN2CCOCC2)c2c(c1)OC(C)(C)[C@@H]1CCC(C)=C[C@@H]21	Dose-dependent effect	0.092 mg/kg	168 mg/kg	> 40 mg/kg
CCCCCC(C)C(C)c1cc(OC(=O)CCCN2CCCCC2)c2c(c1)OC(C)(C)C1=C2CC(C)CC1.Cl (stereo unspecified)	Dose-dependent effect	1.92 mg/kg	15 mg/kg	25.9 mg/kg
Br.CCCCCC(C)C(C)c1cc(OC(=O)CCCN2CCOCC2)c2c(c1)OC(C)(C)C1=C2CC(C)CC1 (stereo unspecified)	Dose-dependent effect	2.13 mg/kg	0.5 mg/kg	2.3 mg/kg
C#CCN1CCC2=C(C1)c1c(OC(=O)C(C)CCN3CCCCC3)cc(C(C)C(C)CCCCC)cc1OC2(C)C.Cl (stereo unspecified)	Dose-dependent effect	0.4 mg/kg	4.6 mg/kg	12.2 mg/kg
C#CCN1CCC2=C(C1)c1c(O)cc(C(C)C(C)CCCCC)cc1OC2(C)C (stereo unspecified)	Dose-dependent effect	0.061 mg/kg	7.7 mg/kg	4.3 mg/kg
CCCCCC(C)C(C)c1cc(O)c2c(c1)OC(C)(C)C1=C2CC(C)CC1 (mixture of isomers)	Dose-dependent effect	0.31 mg/kg	9.3 mg/kg	3 mg/kg
CCCCCc1cc(O)c2c(c1)OC(C)(C)[C@@H]1CCC(C)=C[C@@H]21 [DRONABINOL]	Dose-dependent effect	0.062 mg/kg	> 100 mg/kg	43 mg/kg
C#CCN1CCC2=C(C1)c1c(OC(=O)CCCN3CCCCC3)cc(C(C)C(C)CCCCC)cc1OC2(C)C.Cl (stereo unspecified) [NABITAN HYDROCHLORIDE]	Dose-dependent effect	0.11 mg/kg	5.3 mg/kg	12 mg/kg
